In one series the target is Cytochrome P450 3A4 (Homo sapiens, UniProt P08684). In words: Time-dependent inhibition of CYP3A4 in human liver microsome using midazolam as substrate by TDI shift assay. Type of series: ADME, microsomes. An outline of the steps: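 CYP3A4 time-dependent inhibition shift assay in human liver microsomes with NADPH cofactor and midazolam as probe substrate. The compound was preincubated for 30 min and compared with no preincubation. A left shift of the CYP activity curve after preincubation designates the compound TDI positive.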
(Liver microsomes are vesicles of endoplasmic reticulum, rich in cytochrome P450 enzymes.)

The nature of series [1]: Dissociation constant, pKa of the compound. Format: physicochemical.
Series [2] has as its system PC-3. Briefly: Antiproliferative activity against PTEN-null human PC3 cells. Format: functional, cell-based. Summed up: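 PC3 prostate cancer cells (PTEN loss, PI3K-AKT-mTOR pathway activated) used for the antiproliferation assay. Activity is expressed as EC50 in nM.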
Series [3] can be described thus: Antitumor activity against PI3K-mutant human MCF7-neo/Her2 cells xenografted in po dosed NCR nude mouse assessed as tumor growth inhibition at maximum tolerated dose administered qd for 14-21 days. Type of series: functional. Summed up: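 Athymic mice bearing MCF7-neo/Her2 breast tumour xenografts (PI3K-mutant) were given the drug orally once daily at 10, 20, 30, 40, 50, 60, 70 or 80 mg/kg, with a vehicle (0 mg/kg) group. Read-out was tumour growth inhibition across the dose range, with body weight change also tracked.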
On the technique in general: A xenograft is tissue or cells of one species grown in another, often human tumour cells in immunodeficient mice.

Series [4] deals with Mus musculus. In words: Toxicity in NCR nude mouse xenografted with human PI3K-mutant MCF7-neo/Her2 cells assessed as body weight changes up to 80 mg/kg, po qd for 14-21 days. Type of series: organism-based. More on the design: dose 80 mg/kg, route oral. The settings on record: in vivo. Summed up: (§1)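 MCF7-neo/Her2 (PI3K-mutant) breast cancer xenografts in athymic mice. Compound given orally once daily at 10, 20, 30, 40, 50, 60, 70 and 80 mg/kg QD, with a vehicle group (0 mg/kg). Tumor growth inhibition was tracked, and body weight change was monitored up to the highest dose.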

For series [5], the system named is Plasma. Briefly: Free plasma clearance in mouse. Format: ADME, cell-free.
Series [6] has as its system Plasma. In words: Free plasma clearance in rat. Format: ADME, cell-free.
Series [7] has as its system Homo sapiens. Briefly: Decrease in phosphorylation of Akt at Ser473 in PI3K-mutant human MCF7-neo/Her2 cells xenografted in NCR nude mouse at 25 to 100 mg/kg, po. Format: functional, organism-based.
The test system of series [8] is PC-3. In words: Antitumor activity against PTEN-null human PC3 cells xenografted in po dosed NCR nude mouse assessed as tumor growth inhibition administered qd for 14-21 days. Type of series: functional, organism-based.
Another series has as its system 786-0. In words: Antitumor activity against VHL mutant human 786-0 cells xenografted in po dosed nu/nu mouse assessed as tumor growth inhibition administered qd for 14-21 days. Format: functional, organism-based.
The subject of series [9] is Homo sapiens. In words: Antitumor activity against PI3K-mutant human MCF7-neo/Her2 cells xenografted in po dosed NCR nude mouse assessed as tumor growth inhibition administered qd for 14-21 days. Type of series: functional, organism-based. Summed up:
as §1

Series [10] deals with A549. Briefly: Antitumor activity against KRas mutant, LKB1 deficient human A549 cells xenografted in po dosed mouse assessed as delay in tumor growth administered qd in presence of MEK inhibitor, GDC-0973. Format: functional, organism-based.
Series [11] has as its system A549. In words: Antitumor activity against KRas mutant, LKB1 deficient human A549 cells xenografted in mouse assessed as tumor growth inhibition at 5 to 30 mg/kg, po qd. Format: functional, organism-based.
The subject of series [12] is Homo sapiens. Briefly: Antitumor activity against PI3K-mutant human MCF7-neo/Her2 cells xenografted in po dosed NCR nude mouse assessed as tumor growth inhibition administered once daily for 14-21 days.
Series [13] has as its system Homo sapiens. In words: Decrease in phosphorylated 4-EBP1 level in PI3K-mutant human MCF7-neo/Her2 cells xenografted in NCR nude mouse at 25 to 100 mg/kg, po. Format: functional, organism-based.
Series [14] concerns Mus musculus. Briefly: Toxicity in po dosed mouse xenografted with KRas mutant, LKB1 deficient human A549 cells assessed as body weight changes administered qd in presence of MEK inhibitor, GDC-0973. Format: organism-based. The settings on record: in vivo.
Series [15] is described as follows: In vivo clearance in mouse. Type of series: ADME, organism-based.

SMILES strings stand for the structures. Active and inactive are the calls of the source. The calls are words filed in the database; no cut-off is given here. Some results are limits rather than exact numbers.

Usually IC50 stands for the concentration that inhibits the measured activity by half. One may read the pKa as the negative logarithm of the acid dissociation constant. A word on the EC50: it is the concentration at which the effect is half-maximal. Read a high EC50 as a less potent agent. What is called clearance is the volume of plasma or blood freed of the substance per unit of time.

Cytochrome P450 3A4, sequence (P08684 whole entry): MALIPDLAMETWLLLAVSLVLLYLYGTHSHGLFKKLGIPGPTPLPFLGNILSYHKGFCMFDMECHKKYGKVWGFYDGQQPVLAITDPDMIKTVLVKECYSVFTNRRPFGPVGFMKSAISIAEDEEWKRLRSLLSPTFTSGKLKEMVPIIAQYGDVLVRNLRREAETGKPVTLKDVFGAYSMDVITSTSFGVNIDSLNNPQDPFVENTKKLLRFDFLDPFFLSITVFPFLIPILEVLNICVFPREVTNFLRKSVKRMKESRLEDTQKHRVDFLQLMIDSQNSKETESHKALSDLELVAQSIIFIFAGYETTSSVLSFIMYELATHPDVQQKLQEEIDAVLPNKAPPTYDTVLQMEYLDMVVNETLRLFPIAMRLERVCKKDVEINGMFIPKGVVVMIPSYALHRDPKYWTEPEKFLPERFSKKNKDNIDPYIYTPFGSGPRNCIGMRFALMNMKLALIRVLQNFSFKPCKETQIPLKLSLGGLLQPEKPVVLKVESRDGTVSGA

Regarding `CCNC(=O)Nc1ccc(-c2nc3c(c(N4CCOC[C@@H]4C)n2)CCN(C(C)C)C3)cc1`, the IC50 on Cytochrome P450 3A4 was more than 10000 nM. In addition, in series [1], the pKa came out at 7.6.

In the series on PC-3 [2], `CCNc1c(Nc2ccc(-c3nc4c(c(N5CCOC[C@@H]5C)n3)CCN(c3ncccn3)C4)cc2)c(=O)c1=O` registered an EC50 of 667 nM.

In the case of `CCNC(=O)Nc1ccc(-c2nc3c(c(N4CCOC[C@@H]4C)n2)CCN(c2ncc(F)cn2)C3)cc1`, the IC50 on Cytochrome P450 3A4 is 1400 nM.

In the case of `CCNC(=O)Nc1ccc(-c2nc3c(c(N4CCOC[C@@H]4C)n2)CCN(C2COC2)C3)cc1.CS(=O)(=O)O`, in series [3], the TGI worked out at 99%. For the same molecule, the Activity with Mus musculus [4] is given as less than 10%.

In the case of `O=C(NCCF)Nc1ccc(-c2nc3c(c(N4CCOCC4)n2)CCN(c2ncccn2)C3)cc1`, a half-maximal effect with PC-3 [2] (EC50) was put at 58 nM.

As to `CCNC(=O)Nc1ccc(-c2nc3c(c(N4CCOC[C@@H]4C)n2)CCN(c2ncccn2)C3)cc1`, the CL free in the series on Plasma [5] is 1818 mL/min/kg; with Plasma [6], 1538 mL/min/kg. The same molecule had an EC50 in the series with PC-3 [2] of 147 nM.

On to `CCNC(=O)Nc1ccc(-c2nc3c(c(N4CCOC[C@@H]4C)n2)CCN(C2COC2)C3)cc1`, for which the inhibition entry in the series with Homo sapiens [7] and in the series with Homo sapiens [13] was “Active” each time. The TGI entry in the series on PC-3 [8], with 786-0, in the series with A549 [10], in the series with A549 [11] and in the series with Homo sapiens [12] was “Active” each time. Besides, the inhibition entry in the series on Homo sapiens [9] was “Dose-dependent effect”.

For the molecule `CCNC(=O)Nc1ccc(-c2nc3c(c(N4CCOC[C@@H]4C)n2)CCN(c2cc(C)ncn2)C3)cc1`, at Cytochrome P450 3A4, the IC50 turned out to be 8400 nM.

In the series on PC-3 [2], `CCNC(=O)Nc1ccc(-c2nc3c(c(N4CCOCC4)n2)CCN(c2ncccn2)C3)cc1` showed an EC50 of 310 nM.

In the case of `CS(=O)(=O)N1CCN(Cc2cc3nc(-c4cccc5[nH]ncc45)nc(N4CCOCC4)c3s2)CC1` [PICTILISIB], the Activity result in the series on Mus musculus [14] is “Non-toxic”. Besides, the TGI entry with A549 [10] and with A549 [11] was “Active” each time.

For the molecule `CCNC(=O)Nc1ccc(-c2nc3c(c(N4CCOC[C@@H]4C)n2)CCN(c2nccn2C)C3)cc1`, at Cytochrome P450 3A4, the IC50 was more than 10000 nM.

As for `CCNC(=O)Nc1ccc(-c2nc3c(c(N4CCOC[C@@H]4C)n2)CCN(C2COC2)C3)cc1` [RG-7603], the CL free in the series on Plasma [5] was found to be 100 mL/min/kg; in the series on Plasma [6], 171 mL/min/kg. In the series with Mus musculus [14], the Activity entry is recorded as “Non-toxic”. This molecule registered a pKa in series [1] of 5.

As for `O=c1cccc(Nc2ccc(-c3nc4c(c(N5CCOCC5)n3)CCN(c3ncccn3)C4)cc2)[nH]1`, a half-maximal response in the series with PC-3 [2] (EC50) required 1300 nM.

Molecule `C[C@H]1COCCN1c1nc(-c2ccc(Nc3nccc(=O)[nH]3)cc2)nc2c1CCN(c1ncccn1)C2` came in with a clearance in series [15] of 78 mL/min/kg. The molecule further registered an EC50 with PC-3 [2] of 25 nM.

The molecule `C[C@H]1COCCN1c1nc(-c2ccc(Nc3nn(C)c(=O)[nH]3)cc2)nc2c1CCN(c1ncccn1)C2` showed an EC50 with PC-3 [2] of 139 nM.

As to `CCNC(=O)Nc1ccc(-c2nc3c(c(N4CCOC[C@@H]4C)n2)CCN(c2ccnc(C)n2)C3)cc1`, the IC50 on Cytochrome P450 3A4 was 3300 nM.

The values above are taken from ChEMBL document CHEMBL2331535, “Discovery and Biological Profiling of Potent and Selective mTOR Inhibitor GDC-0349” (ACS Med Chem Lett, 2013).
